High-throughput results as filed in PubChem.
Compounds with a hit are over-represented: about 4.2% of the library has one in this group of screens.
Fh CTSL1 inh = blocks F. hepatica cathepsin L1 in PFM18AAP counter-screen | AID 1906 | inhibition, % at 5.96 µM | actives 0.49% (n = 300,000) | recombinant F. hepatica cathepsin L1, Z-Leu-Arg-MCA fluorescence;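 active = inhibition above the mean of all tested compounds plus 3 SD, set per screening campaign, cut at about 17% in these data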;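 also: 0% = plate median of test compound wells and 100% = 1 µM Z-Phe-Ala-diazomethylketone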
SENP1 inh = blocks the human SENP1 SUMO protease catalytic domain; Q9P0U3; recombinant SENP1 catalytic domain, CyPet-SUMO1-YPet FRET cleavage; inhibition, % at 10 µM; actives 0.21% (n = 360,000); AID 624204;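 active = inhibition at least 30% at 10 µM, raw YFP signal under a set limit, fluorescence ratio 0.5 to 1.5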;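 also: 0% = enzyme with DMSO and 100% = no enzyme wells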
Target sequence (Q9P0U3 419-644 limits assumed): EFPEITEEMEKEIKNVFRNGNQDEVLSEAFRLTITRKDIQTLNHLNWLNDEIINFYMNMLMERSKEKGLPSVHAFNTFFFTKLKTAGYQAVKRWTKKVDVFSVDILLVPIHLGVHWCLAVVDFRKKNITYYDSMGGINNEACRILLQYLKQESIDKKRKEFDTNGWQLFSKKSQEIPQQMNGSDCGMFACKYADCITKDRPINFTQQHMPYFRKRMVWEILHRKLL
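Compound: 10 µM single point, 0.5% DMSO; Test system: hSENP1 catalytic domain, recombinant; Timing: 50 min reaction at room temperature; Technique: FRET, CFP and YFP emission; Control set: no-enzyme wells low, DMSO-plus-enzyme wells high control.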
PfM18AAP inh = blocks P. falciparum M18 aspartyl aminopeptidase; actives 1.2% (n = 290,000); inhibition, % at 7.35 µM; recombinant PfM18AAP, H-Glu-NHMec fluorogenic cleavage;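 active = inhibition above the campaign mean inhibition over all tested compounds plus 3 SD, cut at about 28% in these data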;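 also: 0% = plate median of test compound wells and 100% = 2 mM ZnCl2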
HDAC3 inh = inhibitors of human histone deacetylase 3; O15379; recombinant HDAC3, fluorogenic peptide/trypsin coupled, fluorescence; actives 0.15% (n = 320,000); inhibition, % at 8.3 µM; in the data active = inhibition above about 26%, passing the limit was not always enough
Target sequence (O15379 whole entry, looked up): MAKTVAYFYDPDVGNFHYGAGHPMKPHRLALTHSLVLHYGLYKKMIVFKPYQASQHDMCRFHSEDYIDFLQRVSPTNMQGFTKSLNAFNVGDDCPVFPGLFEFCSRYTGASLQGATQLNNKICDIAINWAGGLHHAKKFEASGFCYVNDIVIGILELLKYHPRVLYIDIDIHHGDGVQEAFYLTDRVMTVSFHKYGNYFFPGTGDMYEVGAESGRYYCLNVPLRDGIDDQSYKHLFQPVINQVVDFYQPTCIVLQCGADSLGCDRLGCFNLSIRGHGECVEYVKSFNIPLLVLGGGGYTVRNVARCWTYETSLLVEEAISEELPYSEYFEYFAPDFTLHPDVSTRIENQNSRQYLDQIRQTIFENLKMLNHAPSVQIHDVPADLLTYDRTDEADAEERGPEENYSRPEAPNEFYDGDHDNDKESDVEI
FXN GAA850 act = increases GAA850 frataxin promoter reporter activity | HEK293 lucGAA850 FXN promoter luciferase reporter, 24 h; percent of 10 µM SAHA response | activation, % at 6 µM | actives 0.56% (n = 360,000) | AID 540364;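 active = activation above the average of all compounds screened plus 3 SD, cutoff fixed separately per campaign, cut at about 7.5% in these data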;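 also: 0% = DMSO wells and 100% = 10 µM SAHA wells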
AHR act = activates the human aryl hydrocarbon receptor; P35869; AID 2796; activation, % at 5 µM; actives 2.5% (n = 320,000); AHR-responsive luciferase reporter cells, luminescence; in the data active = activation above about 47%;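 also: 0% = vehicle wells and 100% = reference agonist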
* = called active by the depositor; . = no result shown.

SMILES | Fh CTSL1 inh | SENP1 inh | PfM18AAP inh | HDAC3 inh | FXN GAA850 act | AHR act
Cc1ccc2oc(NC3=NC4(CCCC4)C4=C(CCCC4=O)N3)nc2c1 | . | -12 | . | . | 0 | .
CC(=O)N1C(=O)c2cccc3cccc(c23)C(=O)N1C(C)=O | -10 | . | 3 | -6 | . | 1
COc1ccc(-c2cn3c(C)c(C(=O)NC(C)C)sc3n2)cc1 | 1 | -1 | -4 | 5 | 2 | -1
CCOC(=O)c1ccccc1NC(=O)Cc1ccc(OC)c(S(=O)(=O)N2CCOCC2)c1 | . | 1 | . | 3 | -1 | -1
Cn1cnnc1SCC(=O)Nc1ccccc1 | -1 | 3 | -4 | -3 | 3 | 3
Cc1cc(N/N=C/c2ccco2)c2ccccc2n1 | -1 | 1 | -1 | -3 | 1 | 3
O=C(NCc1ccccn1)c1ccc(NS(=O)(=O)c2ccccc2)cc1 | -2 | -1 | -4 | . | 0 | 0
O=C(NCCCn1ccnc1)c1ccc(Cl)cc1[N+](=O)[O-] | -5 | -8 | -7 | 0 | 0 | 29
NCc1ccccc1CS(=O)(=O)N1CCOCC1 | . | 2 | . | 1 | 1 | 0
O=C(OCC(=O)N1CCCCCC1)c1ccc(F)cc1F | . | 2 | . | . | 4 | .
COCCN=C1OC(=O)N2C(=O)C3=C4[C@@H](C[C@H]5C(=O)N(c6ccccc6)C(=O)[C@H]5[C@H]4[C@@]12Cc1ccccc1)[C@H]1C(=O)N(c2ccccc2)C(=O)[C@H]1[C@H]3C | 18* | 11 | . | 3 | -1 | 7
O=C(OCc1nc2ccccc2c(=O)[nH]1)c1cccs1 | -4 | -5 | 1 | 2 | 0 | 55*
CCOC(=O)Nc1nnc(/C=C/c2ccc(OC)cc2)s1 | 6 | -30 | -7 | -6 | 3 | 74*
CCc1nn(CC(=O)Nc2ccc(Br)c(C)c2)c(=N)s1 | 2 | 1 | -4 | 6 | -1 | 9
CN(c1ccc(OCC(=O)NC2CCC(O)CC2)cc1)S(=O)(=O)c1ccc(Cl)cc1 (stereo unspecified) | . | 4 | . | 4 | -2 | 3
CCOC(=O)C1CCN(C(=O)c2ccccc2CCc2ccccc2)CC1 | 2 | 2 | 6 | 6 | 0 | 1
COC(=O)c1ccc(NC(=O)c2cnc3scc(C)n3c2=O)cc1 | 2 | . | -1 | 6 | . | -2
O=C(NCCc1ccc(F)cc1)C1CCC(=O)N(CC2CCCCC2)C1 (stereo unspecified) | . | 2 | . | . | 0 | .
COc1ccccc1NC(=O)C1=C(C)NC(=O)NC1c1ccccc1[N+](=O)[O-] (stereo unspecified) | 6 | 2 | 20 | 4 | 2 | 71*
COc1ccc(C)cc1NC(=O)n1ncc2cc(Cl)ccc21 | 1 | 1 | -15 | 0 | -1 | 56*
COc1ccc2c(c1)OC[C@H]1[C@H]2N2C(=O)CN(Cc3ccc(C)cc3)C(=O)[C@@]2(C)[C@H]1c1ccccc1 | . | 1 | . | 0 | 1 | -2
CN(C)Cc1cc(C(C)(C)C)cc(C(C)(C)C)c1O | 2 | 0 | -3 | -8 | -1 | 0
COC(=O)c1ccc2c(c1O)C(=O)c1ccccc1C2=O | 26* | 12 | 4 | 4 | 5 | 13
Cc1c(C(=O)NN2CCOCC2)oc2ccccc12 | 1 | 0 | 0 | -1 | 2 | -6
Cc1nc2cc(NC(=O)CCS(=O)(=O)c3ccccc3)ccc2s1 | 1 | 2 | 0 | 3 | 5 | 17
SMILES | Fh CTSL1 inh | SENP1 inh | PfM18AAP inh | HDAC3 inh | FXN GAA850 act | AHR act
Cn1c(CNC(=O)CCNC(=O)c2cccc(Br)c2)cc(=O)n(C)c1=O | 36* | 0 | 3 | 0 | 1 | -1
O=C(Nc1ccc2c(c1)OCO2)c1ccc(=O)[nH]n1 | -1 | 1 | -5 | 1 | 6 | 78*
COc1ccc(S(=O)(=O)NNC(=O)Nc2ccc(F)cc2F)c(OC)c1 | 3 | 2 | -8 | -6 | 0 | 2
O=C1c2ccccc2C(=O)c2cc(NC(=O)C3CC3)ccc21 | 1 | -15 | -14 | 0 | 5 | 168*
Cc1c(CN(C)Cc2cn(C)nc2-c2ccccc2F)[nH]c2ccccc12 | -2 | -8 | -8 | 4 | 2 | 48*
Cc1nnc(SCC2=C(C(=O)O)N3C(=O)C(NC(=O)c4cccc(F)c4F)C3SC2)s1 (stereo unspecified) | 29* | -2 | 14 | 3 | -2 | 3
CN(C(=O)c1cccs1)C1(C)CCS(=O)(=O)C1 (stereo unspecified) | 4 | 1 | 1 | -9 | 3 | -2
Cc1ccc(-c2cc(C(=O)N3CCCCC3)c3ccccc3n2)cc1C | 3 | 2 | -2 | -1 | 1 | 14
Cc1c(NC2=C(Cl)C(=O)N(c3ccccc3)C2=O)c(=O)n(-c2ccccc2)n1C | -3 | 15 | 11 | -6 | -1 | 3
CCOC(=O)[C@]12CCC=C1N(Cc1ccco1)C(=O)[C@H](CC(=O)NCc1ccc(C)o1)C2 | . | -7 | . | . | . | .
Fc1ccc(/C=C\c2nccc3c2[nH]c2ccccc23)cc1 | 4 | -85 | 10 | 2 | 6 | 35
COc1ccccc1C(=O)N/N=C/c1ccc(Cl)s1 | 1 | 2 | 2 | -2 | 4 | 49*
CCN(CC(O)Cn1c2ccccc2c2ccccc21)S(=O)(=O)c1ccc(F)cc1 (stereo unspecified) | -2 | 1 | 1 | 30* | -2 | 27
CC[C@@H](C)[C@H](NC(=O)OCc1ccccc1)c1nnc([C@@H](NC(=O)OCc2ccccc2)[C@@H](C)CC)o1 | 10 | 1 | . | 12 | -2 | -1
Cc1nccc(-c2ccc3c(c2)OCO3)n1 | 10 | 0 | 8 | -2 | 0 | 58*
Cc1sc2nc(CSc3ccc([N+](=O)[O-])cc3)[nH]c(=O)c2c1C | 4 | . | 7 | -1 | . | 47*
CC1(C(=O)NS(=O)(=O)c2ccc(Br)cc2)CCN1C(=O)c1cccc(F)c1 (stereo unspecified) | . | 2 | . | . | -1 | .
O=C(NCc1cccc(C(F)(F)F)c1)c1ccc2sc([C@H]3C[C@H](O)[C@@H](CO)O3)nc2c1 | . | 0 | . | . | 1 | .
CCCSc1ccc2nc(NC(=O)OC)[nH]c2c1 | 4 | 0 | -6 | -9 | 1 | 54*
CCn1c(C)c(C(=O)c2ccccc2)c(C#N)c1C(=O)O | 18* | 7 | 10 | -2 | 2 | 3
COC1=CC(=O)OC(c2cccc(Cl)c2)C1 (stereo unspecified) | . | 3 | . | . | . | .
N#C/C(=C\c1c(Cl)cccc1Cl)c1nc2ccccc2[nH]1 | -5 | -46 | -1 | 8 | 5 | 69*
NC(=O)C1CCN(c2nc(-c3ccccc3Br)cs2)CC1 | . | . | . | 3 | . | 65*
C(=N\Nc1ncnc2sc3c(c12)CCC3)/c1cccs1 | 7 | -8 | 26 | 2 | 13* | 56*
Cc1sc2c3ccsc3ccc2[n+]1C | -3 | 1 | 30* | 13 | 2 | -4
Cn1c(=O)cc(SCC(=O)N2CCN(c3ccccn3)CC2)c2ccccc21 | -1 | -1 | -2 | 4 | 0 | 64*
O=[N+]([O-])c1cc(-c2nc(-c3ccncc3)no2)ccc1Cl | 3 | -3 | -8 | 1 | 1 | 6
